# Article PMC3346155 (Drug Design, Development and Therapy, 2012)
# Entries after “also recorded” stand apart in the source; their conditions may differ. *1 amine or outer side, *2 acyl side, *3 side chain or, on linkers, in order; H or OH if unused. Where a SMILES comes first, the peptide text is derived from it. Side-chain parts run from the residue outwards. [ ]: non-standard residue; d: D form. The star is where a group is joined. Ethylenediamine = C(CN[*:2])N[*:1]; Hyp = O=C(O)[C@@H]1C[C@@H](O)CN1; Phg = N[C@H](C(=O)O)c1ccccc1; CO = O=C([*:1])[*:2]; Bn = c1ccc(C*)cc1
# Columns and labels:
# human sst5 = details: cited from earlier work; for IC50: read-out: IC50, binding affinity to sst5, human sst5, mean ± SEM
# human sst2 = details: cited from earlier work; for IC50: read-out: IC50, binding affinity to sst2, human sst2, mean ± SEM
# human sst1 = details: cited from earlier work; for IC50: read-out: IC50, binding affinity to sst1, human sst1, mean ± SEM
# human sst4 = details: read-out: IC50, binding affinity to sst4, mean ± SEM; cited from earlier work
# human sst3 = details: cited from earlier work; for IC50: read-out: IC50, binding affinity to sst3, human sst3, mean ± SEM
# [1] = compared with octreotide; cited from earlier work
# [2] = Safety and tolerability of a single subcutaneous dose in healthy volunteers; type: in vivo, human
# Summary of the method: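 Randomized, double-blind, placebo-controlled ascending single s.c. doses; cohorts had 4–8 active and 2 placebo subjects. Subjects were confined from about 36 h pre-dose until 48-h safety results were available, with follow-up over 7 days. AEs came from self-report, investigator questioning, examination or laboratory tests. Laboratory abnormalities counted as AEs only if symptomatic or treated. SAEs were recorded until 4 weeks after the trial. Laboratory tests were run centrally, with descriptive statistics.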
# [3] = Plasma pharmacokinetics after a single subcutaneous dose in healthy volunteers; type: in vivo, human
# Summary of the method: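 Single s.c. dose in healthy males. Blood was drawn by venipuncture or forearm cannula up to 144 h post-dose and centrifuged to plasma. Drug was quantified by validated radioimmunoassay (LLOQ 0.03 ng/mL); values below the LLOQ were set to zero. Parameters came from non-compartmental analysis, reported as median (range) for tmax and mean ± SD otherwise. Dose proportionality was tested by a log-dose versus log-parameter linear model.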
# [4] = system: GHRH-stimulated GH secretion; test: GHRH stimulation test, GH suppression in healthy volunteers; type: in vivo, human; details: for Emax, maximum GH reduction: value ± standard error
# Summary of the method: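 The GHRH stimulation test ran on Day –1 and Day 1. A 1 μg/kg GHRH bolus was given about 3 h after the s.c. dose. Plasma GH was sampled at −60 and 0 min and up to 120 min after GHRH, and measured by chemiluminescence assay (LLOQ 0.06 ng/mL).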
# [5] = Blood glucose levels after a single subcutaneous dose in healthy volunteers; type: in vivo, human
# Summary of the method: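 Healthy males aged 18–40 received one s.c. dose (1–1200 μg) or placebo between 8 and 9 am, about 1 h after a light standardized meal. Blood glucose was measured by the central standard laboratory panel at these times: pre-breakfast before dosing; before and 60 min after a standard lunch on Day –1 and Day 1; 2 h post-dose; and 23 h post-dose on Day 2.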
# [6] = single s.c. dose 1200 μg, n = 6
# [7] = male, human, plasma, sc, 2.5 ug
# [8] = male, human, plasma, sc, 100 ug
# [9] = male, human, plasma, sc, 200 ug
# [10] = male, human, plasma, sc, 300 ug
# [11] = male, human, plasma, sc, 600 ug
# [12] = male, human, plasma, sc, 1200 ug
# [13] = single s.c. dose, across dose levels, healthy male volunteers
compound,measurement,setting,value
Lanreotide [reference compound],IC50,human sst5,17 ± 5 nM
same,IC50,human sst2,0.54 ± 0.08 nM
same,IC50,human sst1,180 ± 20 nM
same,IC50,human sst4,230 ± 40 nM
same,IC50,human sst3,14 ± 9 nM
Octreotide [reference compound],IC50,human sst5,6.3 ± 1 nM
same,IC50,human sst2,0.38 ± 0.08 nM
same,IC50,human sst1,280 ± 80 nM
same,IC50,human sst4,> 1000 nM
same,IC50,human sst3,7.1 ± 1.4 nM
NCCCC[C@@H]1NC(=O)[C@@H](Cc2c[nH]c3ccccc23)NC(=O)[C@H](c2ccccc2)NC(=O)[C@@H]2C[C@@H](OC(=O)NCCN)CN2C(=O)[C@H](Cc2ccccc2)NC(=O)[C@H](Cc2ccc(OCc3ccccc3)cc2)NC1=O [Pasireotide] (cyclo([Hyp]([CO-Ethylenediamine])[Phg][dW]KY(Bn)F)),metabolic stability,[1],greater metabolic stability than octreotide
same,higher binding affinity for sst5 than endogenous somatostatin,human sst5; ratio versus endogenous somatostatin,2 fold
same,higher binding affinity for sst5 compared with octreotide,human sst5; ratio versus octreotide,39 fold
same,IC50,human sst5,0.16 ± 0.01 nM
same,lower affinity for sst2 compared with octreotide,human sst2; ratio versus octreotide,2.6 times
same,IC50,human sst2,1 ± 0.1 nM
same,higher binding affinity for sst1 compared with octreotide,human sst1; ratio versus octreotide,30 fold
same,IC50,human sst1,9.3 ± 0.1 nM
same,AEs considered related to the study drug,"[2]; observed in the 1200 μg dose group only, of a total of 12 AEs in the study",eight
same,increased lipase level,"[2]; one subject, single s.c. dose 10 μg, 48 hours post-dose, normal range 23–300 U/L",523 U/L
same,subjects who experienced at least one AE,[2]; [6],6 subjects
same,subjects who experienced nausea,[2]; [6],five
same,"deaths, serious adverse events, clinically significant changes in laboratory values, vital signs or ECG","[2]; single s.c. dose 1–1200 μg, any dose, healthy male volunteers","no serious adverse events observed at any dose; also recorded: no reports of death, SAEs, or clinically significant changes in laboratory values, vital signs or ECG parameters"
same,tolerability,"[2]; single s.c. dose 1–1200 μg, healthy male volunteers",generally well tolerated
same,maximum tolerable dose,"[2]; single s.c. dose, tested range 1–1200 μg, healthy male volunteers",not established within the tested range
same,IC50,human sst4,> 1000 nM
same,AUC(0-t),[3]; [7],0.11 ± 0.09 ng·h/mL
same,Cmax,[3]; [7],0.06 ± 0.01 ng/mL
same,Tmax,[3]; [7],15 min
same,AUC(0-t),"[3]; male, human, plasma, sc, 10 ug",0.66 ± 0.25 ng·h/mL
same,Cmax,"[3]; male, human, plasma, sc, 10 ug",0.24 ± 0.06 ng/mL
same,Tmax,"[3]; male, human, plasma, sc, 10 ug",15 min
same,Vd/F,"[3]; male, human, plasma, sc, 10 ug",38.1 L
same,AUC(0-t),"[3]; male, human, plasma, sc, 30 ug",2.78 ± 1.02 ng·h/mL
same,Cmax,"[3]; male, human, plasma, sc, 30 ug",0.72 ± 0.17 ng/mL
same,Tmax,"[3]; male, human, plasma, sc, 30 ug",15 min
same,Vd/F,"[3]; male, human, plasma, sc, 30 ug",105 ± 5.7 L
same,half-life,"[3]; male, human, plasma, sc, 30 ug",444 ± 132 min
same,AUC(0-inf),[3]; [8],9.59 ± 2.44 ng·h/mL
same,AUC(0-t),[3]; [8],9.1 ± 2.37 ng·h/mL
same,CL/F,[3]; [8],183 mL/min
same,Cmax,[3]; [8],2.23 ± 0.45 ng/mL
same,Tmax,[3]; [8],30 min
same,Vd/F,[3]; [8],131 ± 41 L
same,AUC(0-inf),[3]; [9],17.5 ± 3.82 ng·h/mL
same,AUC(0-t),[3]; [9],16.8 ± 3.65 ng·h/mL
same,CL/F,[3]; [9],198 mL/min
same,Cmax,[3]; [9],3.73 ± 0.9 ng/mL
same,Tmax,[3]; [9],22.8 min
same,Vd/F,[3]; [9],162 ± 33.9 L
same,AUC(0-inf),[3]; [10],27.1 ± 6.98 ng·h/mL
same,AUC(0-t),[3]; [10],26 ± 6.87 ng·h/mL
same,CL/F,[3]; [10],198 mL/min
same,Cmax,[3]; [10],4.71 ± 1.79 ng/mL
same,Tmax,[3]; [10],22.8 min
same,Vd/F,[3]; [10],180 ± 44.3 L
same,AUC(0-inf),[3]; [11],78.6 ± 12.3 ng·h/mL
same,AUC(0-t),[3]; [11],75.6 ± 11.2 ng·h/mL
same,CL/F,[3]; [11],130 mL/min
same,Cmax,[3]; [11],15.6 ± 3.25 ng/mL
same,Tmax,[3]; [11],30 min
same,Vd/F,[3]; [11],464 ± 440 L
same,AUC(0-inf),[3]; [12],93.6 ± 13.6 ng·h/mL
same,AUC(0-t),[3]; [12],90.4 ± 13.2 ng·h/mL
same,CL/F,[3]; [12],218 mL/min
same,Cmax,[3]; [12],22.2 ± 5.53 ng/mL
same,Tmax,[3]; [12],30 min
same,Vd/F,[3]; [12],1190 ± 1570 L
same,half-life,[3]; [12],546 ± 126 min
same,partial AUC in the γ phase as contribution to total AUC∞,"[3]; single s.c. dose, 600 μg and 1200 μg, healthy male volunteers",< 15%
same,Tmax,[3]; [13],15 to 30 min
same,"t½,β (effective elimination half-life), mean",[3]; [13],420 to 660 min
same,"Vz/F, mean value","[3]; single s.c. dose, low doses (10 μg), healthy male volunteers",40 L
same,"Emax, maximum GH reduction",[4]; non-linear Emax model for GH AUC ratio versus Cavg,0.99 ± 0.03
same,"Emax, maximum GH reduction",[4]; non-linear Emax model for GH AUC ratio versus dose,1.00 ± 0.00
same,GH suppression,[4]; single pasireotide doses between 200 μg and 1200 μg s.c.,79%–96%
same,decrease in GH AUC2h,[4]; single s.c. dose 30–100 μg,approximately 45%
same,reduction in GH AUC2h,[4]; single s.c. doses between 1 μg and 10 μg,No reduction
same,higher binding affinity for sst3 compared with octreotide,human sst3; ratio versus octreotide,5 fold
same,glucose values,"[5]; all dose groups, twenty-three hours after the injection",normal for all groups
same,blood glucose levels,"[5]; doses between 200 μg and 1200 μg, 2–6 hours after administration, resolved by 23 hours post-dosing",Transient elevations in blood glucose levels
same,glucose levels,"[5]; single s.c. dose 600 μg and 1200 μg, six hours after administration",higher than those of placebo recipients
